Measurements pooled from the literature.
Protocols differ between the studies behind these lines.
Target: Serine/threonine-protein kinase PAK 2 (PAK2, Homo sapiens, UniProt Q13177)

| SMILES | test | conditions | measurement | value |
| --- | --- | --- | --- | --- |
| COc1ncccc1-c1cnn2ccc(N3CCN(C(=O)OC(C)C)CC3)nc12 | binding, competition with immobilised ligand | 1 µM | remaining binding | 100% |
| COc1cc(Nc2ncc(F)c(Nc3ccc4c(n3)NC(=O)C(C)(C)O4)n2)cc(OC)c1OC | binding, competition with immobilised ligand | 10 µM | inhibition | 64% |
| O=c1[nH]c2ccccc2n1C1CCN(Cc2ccc(-c3[nH]c4cc5ncnc5cc4nc3-c3ccccc3)cc2)CC1 | cell-free assay | 0.5 µM | remaining signal | 99.2% |
| C#Cc1n[nH]c2c(-c3cn([C@@H](C)c4ccccc4)c(=O)[nH]c3=O)cc(F)cc12 | enzyme activity, inhibitor | 0.1 µM | inhibition | 1.7% |
| Nc1ncc(-c2nc(N3CCOCC3)nc(N3CCOCC3)n2)c(C(F)F)n1 | binding, competition with immobilised ligand | 10 µM | remaining binding | 58% |
| Cn1cc(-c2cccc(N3CCc4c(sc5c4CC(C)(C)C5)C3=O)c2CO)cc(Nc2ccncn2)c1=O | enzyme activity, inhibitor | 1 µM | inhibition | 6% |
| Cn1cncc1[C@](O)(COc1ccc(C#N)cc1-c1ccc(OC(F)(F)F)cc1)c1ccc(C#N)cc1 | cell-free assay, competition with immobilised ligand | 1 µM | remaining binding | 93% |
| Cn1cc(-c2cc(F)cc(N3CCn4c(cc5c4CCCC5)C3=O)c2CO)cc(Nc2ccc(N3CCN(C4COC4)CC3)cn2)c1=O | enzyme activity, inhibitor | 0.1 µM | inhibition | 11% |
| C#Cc1n[nH]c2c(-c3cn(C(C)c4ccccn4)c(=O)[nH]c3=O)cc(F)cc12 (stereo not drawn) | enzyme activity, inhibitor | 1 µM | inhibition | -6.9% |
